In ChEMBL document CHEMBL2062452, “Identification of Simple Compounds with Microtubule-Binding Activity That Inhibit Cancer Cell Growth with High Potency” (ACS Med Chem Lett, 2011) one finds inhibition, Activity and EC50 data, which are given here for six compounds.

Calls of active or inactive are those of the source. No cut-off for these calls is given here.

For experiment [1], the system named is HT-1080. The conditions noted are these: Homo sapiens, 100 nM.
The next experiment has as its target Tubulin (Sus scrofa) (UniProt P02554+P02550). Description: Inhibition of pig brain tubulin polymerization at 5 uM measured every min for 60 mins by spectrophotometry. Put shortly:
(§1)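 Purified porcine brain tubulin self-polymerized into microtubules in buffer, and polymerization was followed as the rise in light scattering at 340 nm.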

Experiment [2] concerns HT-1080. Description: Induction of apoptosis in human HT1080 cells assessed as caspase activation at 0.33 to 2714 nM. Type of experiment: functional, cell-based. The conditions noted are these: TDE = time-dependent effect.
For experiment [3], the system named is HT-1080. Briefly: Growth inhibition of human HT1080 cells after 24 hrs by alamar blue assay. Type of experiment: functional, cell-based. The conditions noted are these: HT-1080, 24 h. (In general: Alamar Blue is a resazurin reagent that responds to reducing activity.)
Experiment [4] concerns HT-1080. Description: Induction of cell death in human HT1080 cells in presence of calcium channel inhibitor Co2+. In kind it is functional, cell-based.
Experiment [5] relates to HT-1080. Description: Induction of cell death in human HT1080 cells assessed as viability at 0.1 to 10000 nM after 24 hrs in the presence of caspase inhibitor zVAD-fmk. Type of experiment: functional, cell-based.
Experiment [6] concerns HT-1080. Briefly: Inhibition of microtubule polymerization in human HT1080 cells at 272 nM for 4 hrs by immunocytochemistry analysis. Type of experiment: cell-based. Put shortly:
(§2)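 HT-1080 cells were treated, then immunofluorescence-stained for microtubules and scored for loss of the hairlike network. Colchicine- and vinblastine-treated cells served as controls.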

Experiment [7] deals with HT-1080. Briefly: Induction of apoptosis in human HT1080 cells assessed as caspase activation after 24 to 48 hrs. In kind it is functional, cell-based.
The next experiment deals with MCF-10A. Description: Growth inhibition of human MCF10A cells after 24 hrs by alamar blue assay. In kind it is functional, cell-based.
Experiment [8] in a line: Growth inhibition of human BJeLR cells after 24 hrs by alamar blue assay. Type of experiment: functional, cell-based.
Experiment [9] concerns HT-1080. Briefly: Induction of cell death in human HT1080 cells assessed as viability at 0.1 to 10000 nM after 24 hrs in the presence of caspase inhibitor Boc-D-fmk. Type of experiment: functional, cell-based.
The test system of experiment [10] is HT-1080. Description: Induction of apoptosis in human HT1080 cells assessed as caspase activation at 0.33 to 2729 nM. Type of experiment: functional, cell-based. The conditions noted are these: TDE = time-dependent effect.
In experiment [11] the test system is HT-1080. Briefly: Inhibition of microtubule polymerization in human HT1080 cells at 50 nM for 4 hrs by immunocytochemistry analysis. Type of experiment: cell-based.
For the next experiment, the species on record is Sus scrofa. Description: Stabilization of pig brain microtubule at 5 uM measured every min for 60 mins by spectrophotometry. The method, boiled down:
as §1

Experiment [12] has as its system HT-1080. Description: Inhibition of microtubule polymerization in human HT1080 cells at 250 nM for 4 hrs by immunocytochemistry analysis. Type of experiment: cell-based. Put shortly:
as §2

Experiment [13] relates to HT-1080. Briefly: Induction of apoptosis in human HT1080 cells assessed as caspase activation at 0.81 to 6006 nM. Type of experiment: functional, cell-based. The conditions noted are these: TDE = time-dependent effect.

Sequence of Tubulin (Sus scrofa) (P02550 whole entry, looked up): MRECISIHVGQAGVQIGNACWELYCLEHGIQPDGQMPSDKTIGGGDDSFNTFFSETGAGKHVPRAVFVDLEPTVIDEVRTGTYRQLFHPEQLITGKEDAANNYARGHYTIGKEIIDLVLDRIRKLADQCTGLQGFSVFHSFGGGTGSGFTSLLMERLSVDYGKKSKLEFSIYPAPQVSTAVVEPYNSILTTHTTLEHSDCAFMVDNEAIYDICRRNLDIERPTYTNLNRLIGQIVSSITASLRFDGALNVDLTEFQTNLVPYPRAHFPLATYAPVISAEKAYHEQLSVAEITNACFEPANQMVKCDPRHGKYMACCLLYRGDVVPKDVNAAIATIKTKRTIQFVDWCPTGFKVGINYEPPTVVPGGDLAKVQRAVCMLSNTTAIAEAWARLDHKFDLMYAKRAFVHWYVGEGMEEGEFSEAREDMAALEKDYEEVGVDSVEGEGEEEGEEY
Sequence of Tubulin (Sus scrofa) (P02554 whole entry, looked up): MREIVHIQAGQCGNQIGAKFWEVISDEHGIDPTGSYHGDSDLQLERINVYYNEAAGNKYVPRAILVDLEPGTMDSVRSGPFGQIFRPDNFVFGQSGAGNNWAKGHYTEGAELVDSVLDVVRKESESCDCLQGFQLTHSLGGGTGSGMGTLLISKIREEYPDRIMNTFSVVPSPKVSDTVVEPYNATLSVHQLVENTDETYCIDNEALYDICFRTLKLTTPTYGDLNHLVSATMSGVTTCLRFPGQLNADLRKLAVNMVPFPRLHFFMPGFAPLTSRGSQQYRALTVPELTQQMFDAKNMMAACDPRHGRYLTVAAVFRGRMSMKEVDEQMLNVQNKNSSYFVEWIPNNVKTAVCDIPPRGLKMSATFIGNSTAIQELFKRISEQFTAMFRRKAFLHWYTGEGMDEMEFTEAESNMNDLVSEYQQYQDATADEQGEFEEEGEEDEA

With `CC[C@]1(O)C[C@@H]2CN(CCc3c([nH]c4ccccc34)[C@@](C(=O)OC)(c3cc4c(cc3OC)N(C)[C@H]3[C@@](O)(C(=O)OC)[C@H](OC(C)=O)[C@]5(CC)C=CCN6CC[C@]43[C@@H]65)C2)C1`, the inhibition entry in the experiment on HT-1080 [1] and at Tubulin (Sus scrofa) was “Active” throughout.

Turning to `O=S(=O)(c1ccc(-c2cnc(C3CC3)o2)cc1)N1CCCc2ccccc21`, the Activity entry is “tde” in the experiment with HT-1080 [2] and “Dose-dependent effect” in the experiment with HT-1080 [7]. Further, the concentration giving a half-maximal response (EC50) (with HT-1080 [3]; with MCF-10A; in experiment [8]) was < 100 nM each time. Besides, the result in the experiment on HT-1080 [4], in the experiment with HT-1080 [5] and with HT-1080 [9] was Active. Further, the inhibition entry in the experiment with HT-1080 [6] and at Tubulin (Sus scrofa) was “Active” each time.

Consider `CCOc1ccc(C2=Nn3c(nnc3-c3ccccc3OC)SC2)cc1`, for which the EC50 (in the experiment with HT-1080 [3]; in the experiment with MCF-10A; in experiment [8]) was < 100 nM each time. In addition, the outcome in the experiment with HT-1080 [4], in the experiment on HT-1080 [5] and in the experiment with HT-1080 [9] was Active. Moreover, in the experiment with HT-1080 [6], the inhibition result is “Active”. The figures for the Activity result in the experiment with HT-1080 [7] and in the experiment on HT-1080 [10] were “Dose-dependent effect” and “tde”, respectively.

Regarding `COc1cc2c(c(OC)c1OC)-c1ccc(OC)c(=O)cc1[C@@H](NC(C)=O)CC2`, the inhibition entry with HT-1080 [11] is “Active”.

For the compound `CC(=O)O[C@H]1C(=O)[C@@]2(C)[C@H]([C@H](OC(=O)c3ccccc3)[C@]3(O)C[C@H](OC(=O)[C@H](O)[C@@H](NC(=O)c4ccccc4)c4ccccc4)C(C)=C1C3(C)C)[C@]1(OC(C)=O)CO[C@@H]1C[C@@H]2O`, the result in the experiment listed under Sus scrofa was Active.

`COc1ccccc1N1CCN(C(=O)c2cc(=O)c3cc(C)cc(C)c3o2)CC1`: the EC50 (in the experiment on HT-1080 [3]; in the experiment on MCF-10A; in experiment [8]) was < 100 nM each time. Besides, the outcome in the experiment with HT-1080 [4], in the experiment filed under Sus scrofa, in the experiment on HT-1080 [5] and with HT-1080 [9] was Active. The inhibition result with HT-1080 [12] was “inactive”. Besides, the Activity result in the experiment with HT-1080 [13] is “tde”; in the experiment on HT-1080 [7], “Dose-dependent effect”.

A word on the EC50: it is the concentration giving half of the maximal effect. Low readings indicate an effect from little substance, high ones a need for much substance.
